Measured values: ChEMBL document CHEMBL1154352, “Toll-like receptor 7 selective synthetic oligoribonucleotide agonists: synthesis and structure-activity relationship studies” (J Med Chem, 2009)
Calls of active or inactive are those of the source. The calls are words filed in the database; no cut-off is given here.

Legend:
[1] = molecular target: T1, Toll-like receptor 7 (Homo sapiens) (UniProt Q9NYK1); assay: Activation of human TLR7 expressed in HEK293XL assessed as fold induction of NF-kappaB activity at 50 ug/ml after 18 hrs by reporter gene assay relative to control
T1 sequence (whole entry): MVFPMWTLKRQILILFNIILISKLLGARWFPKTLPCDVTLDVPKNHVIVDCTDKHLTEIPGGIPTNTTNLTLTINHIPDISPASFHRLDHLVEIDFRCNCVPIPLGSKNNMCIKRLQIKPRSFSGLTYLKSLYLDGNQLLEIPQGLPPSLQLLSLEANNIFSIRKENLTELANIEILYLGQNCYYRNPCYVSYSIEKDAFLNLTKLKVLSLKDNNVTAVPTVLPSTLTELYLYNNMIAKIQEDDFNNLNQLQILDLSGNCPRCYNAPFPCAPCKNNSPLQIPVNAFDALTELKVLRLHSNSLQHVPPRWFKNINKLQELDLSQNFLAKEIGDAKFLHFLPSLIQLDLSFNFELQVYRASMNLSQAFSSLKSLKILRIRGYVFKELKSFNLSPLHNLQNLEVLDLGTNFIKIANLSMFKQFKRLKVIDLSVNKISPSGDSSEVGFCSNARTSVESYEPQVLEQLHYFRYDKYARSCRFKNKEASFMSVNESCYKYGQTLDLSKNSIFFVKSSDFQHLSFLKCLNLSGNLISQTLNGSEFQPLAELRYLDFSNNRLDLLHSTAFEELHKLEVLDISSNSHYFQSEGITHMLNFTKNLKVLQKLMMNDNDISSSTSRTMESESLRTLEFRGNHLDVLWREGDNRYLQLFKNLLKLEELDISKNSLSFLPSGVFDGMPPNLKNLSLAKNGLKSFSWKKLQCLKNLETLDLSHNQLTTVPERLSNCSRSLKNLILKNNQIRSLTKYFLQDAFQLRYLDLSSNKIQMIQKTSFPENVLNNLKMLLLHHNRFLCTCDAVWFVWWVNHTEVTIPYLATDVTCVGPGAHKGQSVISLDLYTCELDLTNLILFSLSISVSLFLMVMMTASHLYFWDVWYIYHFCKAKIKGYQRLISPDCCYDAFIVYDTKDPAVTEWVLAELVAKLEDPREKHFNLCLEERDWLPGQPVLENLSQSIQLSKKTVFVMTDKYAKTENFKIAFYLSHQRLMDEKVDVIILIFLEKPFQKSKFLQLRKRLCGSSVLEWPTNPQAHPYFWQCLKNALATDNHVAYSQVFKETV
How it was run: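 HEK293 cells stably expressing human TLR7 or TLR8, transiently transfected with SEAP reporter plasmid; medium replaced, SIMRA compounds added, 18 h incubation. Supernatant SEAP measured by QuantiBlue; expressed as fold increase in NF-κB activity over PBS control. Tabulated data at 50 μg/mL, representative of three independent experiments.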

[2] = species on record: Homo sapiens; assay: Ratio of human TLR7 activity to human TLR8 activity
How it was run: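 TLR7/TLR8 ratio computed from fold NF-κB (SEAP reporter) activation in HEK293 cells stably expressing human TLR7 versus TLR8, compounds at 50 μg/mL, 18 h exposure; representative of three independent experiments.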

[3] = molecular target: T2, Toll-like receptor 9 (Mus musculus) (UniProt Q9EQU3); assay: Activation of mouse TLR9 expressed in HEK293 assessed as induction of NF-kappaB activity reporter gene assay; format: cell-based
T2 sequence (whole entry): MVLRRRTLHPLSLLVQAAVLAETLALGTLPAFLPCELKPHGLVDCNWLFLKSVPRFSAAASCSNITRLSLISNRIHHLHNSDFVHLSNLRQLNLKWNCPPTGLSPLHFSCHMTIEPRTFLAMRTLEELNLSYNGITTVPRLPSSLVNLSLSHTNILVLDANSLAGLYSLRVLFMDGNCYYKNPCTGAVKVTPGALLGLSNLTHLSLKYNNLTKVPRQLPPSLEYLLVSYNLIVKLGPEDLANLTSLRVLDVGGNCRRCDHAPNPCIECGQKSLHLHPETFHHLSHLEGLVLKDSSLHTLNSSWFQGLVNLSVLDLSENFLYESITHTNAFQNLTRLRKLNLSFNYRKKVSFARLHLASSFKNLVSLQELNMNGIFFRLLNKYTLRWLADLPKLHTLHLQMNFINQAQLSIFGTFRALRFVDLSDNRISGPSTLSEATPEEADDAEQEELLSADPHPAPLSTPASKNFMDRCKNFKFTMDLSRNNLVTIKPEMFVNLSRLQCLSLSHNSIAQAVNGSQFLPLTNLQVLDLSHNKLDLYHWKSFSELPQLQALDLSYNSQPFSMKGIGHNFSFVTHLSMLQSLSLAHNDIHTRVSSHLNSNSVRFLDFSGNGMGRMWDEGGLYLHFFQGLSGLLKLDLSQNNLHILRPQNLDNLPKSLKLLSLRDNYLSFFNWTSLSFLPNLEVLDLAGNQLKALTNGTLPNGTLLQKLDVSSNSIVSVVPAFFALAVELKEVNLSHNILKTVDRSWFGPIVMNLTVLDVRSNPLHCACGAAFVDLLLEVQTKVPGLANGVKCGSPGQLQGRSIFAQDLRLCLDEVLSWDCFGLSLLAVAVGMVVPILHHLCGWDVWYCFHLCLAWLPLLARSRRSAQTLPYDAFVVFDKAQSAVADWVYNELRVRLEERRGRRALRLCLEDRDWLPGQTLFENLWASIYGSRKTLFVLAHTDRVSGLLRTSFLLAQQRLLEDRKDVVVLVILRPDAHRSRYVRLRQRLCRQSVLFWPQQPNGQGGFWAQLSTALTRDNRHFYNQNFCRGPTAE

[4] = molecular target: Toll-like receptor 3 (Homo sapiens) (UniProt O15455); assay: Activation of human TLR3 expressed in HEK293 assessed as induction of NF-kappaB activity reporter gene assay; format: cell-based
Toll-like receptor 3 (Homo sapiens), sequence (O15455 whole entry): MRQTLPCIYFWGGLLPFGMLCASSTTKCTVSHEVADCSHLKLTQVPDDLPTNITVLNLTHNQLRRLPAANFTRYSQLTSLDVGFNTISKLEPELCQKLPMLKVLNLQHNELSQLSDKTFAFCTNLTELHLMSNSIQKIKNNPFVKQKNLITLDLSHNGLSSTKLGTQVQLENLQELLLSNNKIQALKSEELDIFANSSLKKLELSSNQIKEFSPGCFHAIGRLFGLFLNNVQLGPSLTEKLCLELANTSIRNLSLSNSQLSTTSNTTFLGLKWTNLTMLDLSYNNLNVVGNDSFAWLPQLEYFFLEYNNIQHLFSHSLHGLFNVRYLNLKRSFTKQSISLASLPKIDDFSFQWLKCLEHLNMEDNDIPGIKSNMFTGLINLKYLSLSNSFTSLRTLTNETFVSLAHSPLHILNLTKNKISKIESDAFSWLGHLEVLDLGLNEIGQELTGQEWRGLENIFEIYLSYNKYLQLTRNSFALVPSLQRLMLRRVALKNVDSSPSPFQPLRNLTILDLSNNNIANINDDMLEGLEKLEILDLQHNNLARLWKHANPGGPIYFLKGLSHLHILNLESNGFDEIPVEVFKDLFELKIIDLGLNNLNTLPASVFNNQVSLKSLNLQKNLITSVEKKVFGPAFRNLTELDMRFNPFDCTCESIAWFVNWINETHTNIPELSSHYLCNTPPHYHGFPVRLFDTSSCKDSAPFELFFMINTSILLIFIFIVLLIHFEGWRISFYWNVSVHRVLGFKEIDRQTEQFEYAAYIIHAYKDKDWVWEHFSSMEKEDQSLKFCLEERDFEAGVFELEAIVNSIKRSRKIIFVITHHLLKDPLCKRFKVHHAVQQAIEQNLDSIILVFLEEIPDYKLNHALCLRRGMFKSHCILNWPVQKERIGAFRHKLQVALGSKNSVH

[5] = tested on: Splenocyte; assay: Immunomodulatory activity in C57BL/6 mouse splenocytes bearing TLR7 receptor assessed as IL6 release at 100 ug/ml after 24 hrs by ELISA; format: functional, cell-based
How it was run: (§1)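 C57BL/6 splenocytes in RPMI 1640 with 10% FBS, penicillin/streptomycin, 2 mM L-glutamine, plated at 5 × 10^6 cells/mL; compounds in PBS added, 37 °C for 24 h. Supernatant IL-12 and IL-6 by ELISA; representative of three independent experiments.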

[6] = tested on: Splenocyte; assay: Immunomodulatory activity in C57BL/6 mouse splenocytes bearing TLR7 receptor assessed as IL12 release at 100 ug/ml after 24 hrs by ELISA; format: functional, cell-based; how it was run: as §1
[7] = tested on: PBMC; assay: Immunomodulatory activity in human PBMC assessed as induction of IL12 at 100 ug/ml after 24 hrs; format: functional, cell-based
How it was run: (§2)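 Human PBMCs plated at 5 × 10^6 cells/mL; compounds dissolved in PBS added at various concentrations, 37 °C for 24 h. Supernatant cytokines/chemokines quantified with human Luminex multiplex kit.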

[8] = tested on: PBMC; assay: Immunomodulatory activity in human PBMC assessed as induction of TNFalpha at 100 ug/ml after 24 hrs; format: functional, cell-based; how it was run: as §2
[9] = tested on: PBMC; assay: Immunomodulatory activity in human PBMC assessed as induction of IFN-alpha at 100 ug/ml after 24 hrs

fold change (FC) [1] | Ratio [2] | Activity [3] | Activity [4] | Activity [5] | Activity [6] | SMILES | Activity [7] | Activity [8] | IFN-alpha [9]
18.4 | 46 | inactive | inactive | Active | Active | Nc1ccn([C@@H]2O[C@H](COP(=O)(S)O[C@H]3[C@@H](O)[C@H](n4cnc5c(N)ncnc54)O[C@@H]3COP(=O)(S)O[C@H]3[C@@H](O)[C@H](n4cnc5c(N)ncnc54)O[C@@H]3CO)[C@@H](OP(=O)(S)OC[C@H]3O[C@@H](n4ccc(=O)[nH]c4=O)[C@H](O)[C@@H]3OP(=O)(S)OC[C@H]3O[C@@H](n4ccc5c(=O)[nH]c(N)nc54)[C@H](O)[C@@H]3OP(=O)(S)OC[C@H]3O[C@@H](n4cnc5c(N)ncnc54)[C@H](O)[C@@H]3OP(=O)(S)OC[C@H]3O[C@@H](n4ccc(N)nc4=O)[C@H](O)[C@@H]3OP(=O)(S)OC[C@H]3O[C@@H](n4ccc5c(=O)[nH]c(N)nc54)[C@H](O)[C@@H]3OP(=O)(S)OC[C@H]3O[C@@H](n4ccc(N)nc4=O)[C@H](O)[C@@H]3OP(=O)(S)OC[C@H]3O[C@@H](n4ccc(=O)[nH]c4=O)[C@H](O)[C@@H]3OP(=O)(S)OC[C@H]3O[C@@H](n4ccc5c(=O)[nH]c(N)nc54)[C@H](O)[C@@H]3OP(=O)(S)OCC(O)COP(=O)(S)O[C@H]3[C@@H](O)[C@H](n4ccc5c(=O)[nH]c(N)nc54)O[C@@H]3COP(=O)(S)O[C@H]3[C@@H](O)[C@H](n4ccc(=O)[nH]c4=O)O[C@@H]3COP(=O)(S)O[C@H]3[C@@H](O)[C@H](n4ccc(N)nc4=O)O[C@@H]3COP(=O)(S)O[C@H]3[C@@H](O)[C@H](n4ccc5c(=O)[nH]c(N)nc54)O[C@@H]3COP(=O)(S)O[C@H]3[C@@H](O)[C@H](n4ccc(N)nc4=O)O[C@@H]3COP(=O)(S)O[C@H]3[C@@H](O)[C@H](n4cnc5c(N)ncnc54)O[C@@H]3COP(=O)(S)O[C@H]3[C@@H](O)[C@H](n4ccc5c(=O)[nH]c(N)nc54)O[C@@H]3COP(=O)(S)O[C@H]3[C@@H](O)[C@H](n4ccc(=O)[nH]c4=O)O[C@@H]3COP(=O)(S)O[C@H]3[C@@H](O)[C@H](n4ccc(N)nc4=O)O[C@@H]3COP(=O)(S)O[C@H]3[C@@H](O)[C@H](n4cnc5c(N)ncnc54)O[C@@H]3COP(=O)(S)O[C@H]3[C@@H](O)[C@H](n4cnc5c(N)ncnc54)O[C@@H]3CO)[C@H]2O)c(=O)n1 (stereo partly drawn) | 154 pg/mL | 0 pg/mL | 0 pg/mL
27 | 15.9 | inactive | inactive | Active | Active | Nc1ccn([C@@H]2O[C@H](COP(=O)(S)O[C@H]3[C@@H](O)[C@H](n4cnc5c(N)ncnc54)O[C@@H]3CO)[C@@H](OP(=O)(S)OC[C@H]3O[C@@H](n4ccc(=O)[nH]c4=O)[C@H](O)[C@@H]3OP(=O)(S)OC[C@H]3O[C@@H](n4ccc5c(=O)[nH]c(N)nc54)[C@H](O)[C@@H]3OP(=O)(S)OC[C@H]3O[C@@H](n4ccc(N)nc4=O)[C@H](O)[C@@H]3OP(=O)(S)OC[C@H]3O[C@@H](n4ccc5c(=O)[nH]c(N)nc54)[C@H](O)[C@@H]3OP(=O)(S)OC[C@H]3O[C@@H](n4cnc5c(N)ncnc54)[C@H](O)[C@@H]3OP(=O)(S)OC[C@H]3O[C@@H](n4ccc5c(=O)[nH]c(N)nc54)[C@H](O)[C@@H]3OP(=O)(S)OC[C@H]3O[C@@H](n4ccc(N)nc4=O)[C@H](O)[C@@H]3OP(=O)(S)OC[C@H]3O[C@@H](n4ccc(=O)[nH]c4=O)[C@H](O)[C@@H]3OP(=O)(S)OC[C@H]3O[C@@H](n4ccc(=O)[nH]c4=O)[C@H](O)[C@@H]3OP(=O)(S)OCC(O)COP(=O)(S)O[C@H]3[C@@H](O)[C@H](n4ccc(=O)[nH]c4=O)O[C@@H]3COP(=O)(S)O[C@H]3[C@@H](O)[C@H](n4ccc(=O)[nH]c4=O)O[C@@H]3COP(=O)(S)O[C@H]3[C@@H](O)[C@H](n4ccc(N)nc4=O)O[C@@H]3COP(=O)(S)O[C@H]3[C@@H](O)[C@H](n4ccc5c(=O)[nH]c(N)nc54)O[C@@H]3COP(=O)(S)O[C@H]3[C@@H](O)[C@H](n4cnc5c(N)ncnc54)O[C@@H]3COP(=O)(S)O[C@H]3[C@@H](O)[C@H](n4ccc5c(=O)[nH]c(N)nc54)O[C@@H]3COP(=O)(S)O[C@H]3[C@@H](O)[C@H](n4ccc(N)nc4=O)O[C@@H]3COP(=O)(S)O[C@H]3[C@@H](O)[C@H](n4ccc5c(=O)[nH]c(N)nc54)O[C@@H]3COP(=O)(S)O[C@H]3[C@@H](O)[C@H](n4ccc(=O)[nH]c4=O)O[C@@H]3COP(=O)(S)O[C@H]3[C@@H](O)[C@H](n4ccc(N)nc4=O)O[C@@H]3COP(=O)(S)O[C@H]3[C@@H](O)[C@H](n4cnc5c(N)ncnc54)O[C@@H]3CO)[C@H]2O)c(=O)n1 (stereo partly drawn) | 487 pg/mL | 43.5 pg/mL | 131 pg/mL
